Reference: ChEMBL document CHEMBL4325822, “Discovery of a tetrazolyl β-carboline with in vitro and in vivo osteoprotective activity under estrogen-deficient conditions” (Medchemcomm, 2018)
The source made the active and inactive calls. The calls are words filed in the database; no cut-off is given here.

Legend:
Rattus norvegicus [1] = assay: Antiosteoporotic activity in Sprague-Dawley rat model of OVX-induced bone loss assessed as increase in femoral bone strength by measuring stiffness at 1 mg/kg, po via gavage for 12 weeks by 3 point bending test (reference value: 122.07 +/- 12.18 N/mm); format: functional
Rattus norvegicus [2] = assay: Antiosteoporotic activity in Sprague-Dawley rat model of OVX-induced bone loss assessed as restoration of bone mineral density loss in femur bone at 1 to 5 mg/kg po via gavage for 12 weeks by microcomputed tomographic analysis relative to control; format: functional
Outline: (§1)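 Adult female Sprague-Dawley rats were ovariectomized and left 12 weeks to become osteopenic. They then received 12 weeks of once-daily oral gavage (1% gum acacia vehicle) or subcutaneous estradiol, five days a week. Femurs were collected at sacrifice and scanned by micro-CT for BMD and trabecular microarchitecture. Ten rats per group; mean ± SEM.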

[3] = Toxicity in Sprague-Dawley rat model of OVX-induced bone loss assessed as luminal area at 1 mg/kg, po via gavage for 12 weeks (reference value: 0.01 +/- 0.0004 mm2); format: organism-based; conditions: in vivo, 2016 h
[4] = Increase in BMP2 mRNA expression in Sprague-Dawley rat calvarial osteoblasts at 100 pM by RT-PCR method relative to control; format: functional, Calvarial osteoblast
Outline: (§2)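 Primary calvarial osteoblasts were lysed in TRIzol after treatment, and total RNA was extracted. Transcripts were quantified by real-time PCR using the comparative CT (ΔΔCT) method.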

Rattus norvegicus [5] = assay: Antiosteoporotic activity in Sprague-Dawley rat model of OVX-induced bone loss assessed as protection against microarchitectural deterioration by measuring trabecular number at 1 mg/kg, po via gavage for 12 weeks by microcomputed tomographic analysis (reference value: 0.56 +/- 0.06 /millimeter); format: functional; outline: as §1
[6] = Increase in OCN mRNA expression in Sprague-Dawley rat calvarial osteoblasts at 100 pM by RT-PCR method relative to control; format: functional, Calvarial osteoblast; outline: as §2
Calvarial osteoblast [7] = assay: Antioxidant activity in Sprague-Dawley rat calvarial osteoblasts assessed as inhibition of TNFalpha-induced intracellular ROS production at 100 pM after 24 hrs by DCFH-DA staining based fluorescence assay; format: functional, cell-based
Outline: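 Primary rat calvarial osteoblasts were treated 24 h, then washed twice with serum-free medium. DCFH-DA (10 µg·mL⁻¹) was added in medium with 2% serum, followed by 30 min in the dark. Fluorescence was read at Ex 485/Em 535 nm.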

[8] = Toxicity in Sprague-Dawley rat model of OVX-induced bone loss assessed as luminal area at 5 mg/kg, po via gavage for 12 weeks (reference value: 0.01 +/- 0.0004 mm2); format: organism-based; conditions: in vivo, 2016 h
Rattus norvegicus [9] = assay: Antiosteoporotic activity in Sprague-Dawley rat model of OVX-induced bone loss assessed as protection against microarchitectural deterioration by measuring trabecular separation at 1 mg/kg, po via gavage for 12 weeks by microcomputed tomographic analysis (reference value: 1.31 +/- 0.06 millimeter); format: functional; outline: as §1
Calvarial osteoblast [10] = assay: Increase in OCN protein expression in Sprague-Dawley rat calvarial osteoblasts at 100 pM after 48 hrs by Western blot analysis; format: functional, cell-based
Outline: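 Rat calvarial osteoblasts (pooled 1–2-day pups, collagenase/dispase digests) at 60–70% confluence treated 48 h. Whole-cell lysates immunoblotted with primary antibody overnight at 4 °C, then HRP secondary, with ECL detection. Densitometry gives fold change normalized to β-actin versus untreated cells. Mean ± SEM of three independent experiments.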

[11] = Antioxidant activity assessed as SNP-induced nitric oxide free radical scavenging activity at 1000 ug/ml after 150 mins by Griess reagent based method relative to control; format: functional
Outline: (§3)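 Serial dilutions (1000 to 1.95 µg·ml⁻¹) were mixed with sodium nitroprusside (10 mM) and incubated 150 min. An equal volume of Griess reagent was added, and absorbance was read at 546 nm. Percentage scavenging was calculated relative to the control without compound.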

[12] = Induction of osteoblast differentiation in Sprague-Dawley rat calvarial osteoblasts assessed as alkaline phosphatase activity after 48 hrs using PNPP as substrate by spectrophotometric method; format: functional, cell-based; conditions: Rattus norvegicus, Sprague-Dawley, Calvarial osteoblast, 48 h; read-out: EC50
Outline: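 Calvarial osteoblasts at 2 × 10³ cells/well. Treated 48 h with varied concentrations in differentiation medium (5% charcoal-treated FBS, 10 mM β-glycerophosphate, 50 µg·mL⁻¹ ascorbic acid). Total ALP read with PNPP substrate at 405 nm. Cell-free wells check for compound interference with substrate or absorbance.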

[13] = Antioxidant activity assessed as DPPH radical scavenging activity at 250 ug/ml after 30 mins by spectrophotometric method relative to control; format: functional
Outline: (§4)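 The compound was serially diluted from 1000 to 1.95 µg·ml⁻¹ and mixed 1:1 with DPPH in methanol. After 30 min at room temperature, absorbance was read at 517 nm. Scavenging (%) = [(Abc − Abs)/Abc] × 100, where Abc is DPPH without compound.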

Rattus norvegicus [14] = assay: Antiosteoporotic activity in Sprague-Dawley rat model of OVX-induced bone loss assessed as bone formation rate at 1 mg/kg, po via gavage for 12 weeks by microcomputed tomographic analysis (reference value: 0.171 +/- 0.005 um3/um2/day); format: functional
Outline: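 Female Sprague-Dawley rats, 10-12 weeks old, ten per group, were ovariectomized and left 12 weeks for osteopenia. They were then dosed once daily by oral gavage for 12 weeks in 1% gum acacia vehicle. The estradiol arm received 100 µg·kg⁻¹ subcutaneously five days a week. Tetracycline and calcein were given intraperitoneally at 20 mg·kg⁻¹ each. Femur cross-sections (50 µm) were imaged by fluorescence microscopy for MAR and BFR.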

Rattus norvegicus [15] = assay: Antiosteoporotic activity in Sprague-Dawley rat model of OVX-induced bone loss assessed as increase in femoral bone strength by measuring stiffness at 5 mg/kg, po via gavage for 12 weeks by 3 point bending test (reference value: 122.07 +/- 12.18 N/mm); format: functional
[16] = Toxicity in Sprague-Dawley rat model of OVX-induced bone loss assessed as uterine weight at 5 mg/kg, po via gavage for 12 weeks (reference value: 0.12 +/- 0.02 g); format: organism-based; conditions: in vivo, 2016 h
Rattus norvegicus [17] = assay: Antiosteoporotic activity in Sprague-Dawley rat model of OVX-induced bone loss assessed as protection against microarchitectural deterioration by measuring trabecular separation at 5 mg/kg, po via gavage for 12 weeks by microcomputed tomographic analysis (reference value: 1.31 +/- 0.06 millimeter); format: functional; outline: as §1
[18] = Antioxidant activity assessed as DPPH radical scavenging activity at 1.95 ug/ml after 30 mins by spectrophotometric method relative to control; format: functional; outline: as §4
Rattus norvegicus [19] = assay: Upregulation of BMP2 mRNA expression in femur bone of Sprague-Dawley rat model of OVX-induced bone loss at 1 to 5 mg/kg, po via gavage for 12 weeks by qPCR analysis; format: functional, organism-based
Outline: (§5)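 Ovariectomized female SD rats, osteopenic after 12 weeks, dosed orally once daily for 12 weeks (1.0 or 5.0 mg·kg⁻¹·day⁻¹, 1% gum acacia vehicle); sham and OVX vehicle groups included. Femurs collected at sacrifice for qRT-PCR, analysed by the ΔΔCT method.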

[20] = Antioxidant activity assessed as SNP-induced nitric oxide free radical scavenging activity at 500 ug/ml after 150 mins by Griess reagent based method relative to control; format: functional; outline: as §3
Rattus norvegicus [21] = assay: Upregulation of Runx2 mRNA expression in femur bone of Sprague-Dawley rat model of OVX-induced bone loss at 1 to 5 mg/kg, po via gavage for 12 weeks by qPCR analysis; format: functional, organism-based; outline: as §5

## CCOC(=O)c1cc2c([nH]c3ccccc32)c(C(c2nnnn2C(C)(C)C)N2CCN(C)CC2)n1 (stereo unspecified)
Rattus norvegicus [1]
  Activity: 151.3 N/mm
Rattus norvegicus [2]
  Activity: 46%
[3]
  Activity: 0.012 mm2
[4]
  fold change (FC): 1.8 - 4.6
Rattus norvegicus [5]
  Activity: 1.34 /millimeter
[6]
  fold change (FC): 1.8 - 4.6
Calvarial osteoblast [7]
  inhibition: Active
[8]
  Activity: 0.012 mm2
Rattus norvegicus [9]
  Activity: 0.73 mm
Calvarial osteoblast [10]
  Activity: Active
[11]
  Activity: 19.3%
[12]
  EC50: 900 nM
[13]
  Activity: 37.8%
Rattus norvegicus [14]
  Activity: 1.032 um3/um2/day
Rattus norvegicus [15]
  Activity: 146.6 N/mm
[16]
  Activity: 0.12 g
Rattus norvegicus [17]
  Activity: 0.87 mm
[18]
  Activity: 3.34%
Rattus norvegicus [19]
  Activity: Active
[20]
  Activity: 31.4%
Rattus norvegicus [21]
  Activity: Active
